Test results as given in ChEMBL document CHEMBL4251686, “Withaferin A and Withanolide D Analogues with Dual Heat-Shock-Inducing and Cytotoxic Activities: Semisynthesis and Biological Evaluation” (J Nat Prod, 2018).
pIC50: −log10 of the molar value. The source made the active and inactive calls. No cut-off for these calls is given here. Residues, ends and D or L forms follow the SMILES beside them. *: point of attachment. Cbz = O=C(OCc1ccccc1)*

Experiments:
HEK-293T [1] = test: Ratio of induction of heat shock response in GFP-tagged human 293T cells to IC50 for cytotoxicity against human 293T cells; type: functional
[2] = Cytotoxicity against human CHP100 cells assessed as reduction in cell viability after 24 hrs by resazurin dye based Alamar blue assay; type: functional; conditions: CHP100, 24 h
HEK-293T [3] = test: Induction of heat shock response in GFP-tagged human 293T cells after overnight incubation by luciferase reporter gene based luminometric method relative to control; type: functional
HEK-293T [4] = test: Induction of heat shock response in GFP-tagged human 293T cells at 1 to 5 uM after overnight incubation by luciferase reporter gene based luminometric method; type: functional, cell-based
Outline: (§1)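 Heat-shock reporter 293T cells (GFP–firefly luciferase under HSP70B′ promoter elements, FACS-enriched high responders) were seeded at 20 000 cells/well in 384-well plates and exposed to compounds at 1.0 or 5.0 μM overnight. Luciferase activity measured by luminometer. Maximal induction expressed as fold over control (Log2), mean of two biological replicates.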

HEK-293T [5] = test: Cytotoxicity against human 293T cells assessed as reduction in cell viability after 72 hrs by resazurin dye based Alamar blue assay; type: functional
HEK-293T [6] = test: Induction of heat shock response in GFP-tagged human 293T cells at 1 uM after overnight incubation by luciferase reporter gene based luminometric method; type: functional, cell-based; outline: as §1
HEK-293T [7] = test: Induction of heat shock response in GFP-tagged human 293T cells at 5 uM after overnight incubation by luciferase reporter gene based luminometric method; type: functional, cell-based; outline: as §1

Row | Compound | Ratio (HEK-293T [1]) | pIC50 [2] | AUC (HEK-293T [3]) | Activity (HEK-293T [4]) | pIC50 (HEK-293T [5]) | Activity (HEK-293T [6]) | Activity (HEK-293T [7])
1 | CC(=O)OCC1=C(C)C[C@H]([C@@H](C)[C@H]2[C@@H](OC(C)=O)C[C@H]3[C@@H]4C[C@H](I)[C@]5(O)[C@@H](OC(C)=O)C=CC(=O)[C@]5(C)[C@H]4CC[C@]23C)OC1=O | 0.56 | 6.33 | 235 | Active | 6.38 |  | 
2 | CC(C)c1cc(-c2n[nH]c(=O)n2-c2ccc3c(ccn3C)c2)c(O)cc1O [GANETESPIB] |  |  | 59 |  |  |  | 
3 | CC1=C(CO)C(=O)O[C@@H]([C@@H](C)[C@H]2CC[C@H]3[C@@H]4C[C@H]5O[C@]56[C@@H](O)C=CC(=O)[C@]6(C)[C@H]4CC[C@]23C)C1 [WITHAFERIN A] | 0.23 | 6.37 | 68 | Active | 6.52 |  | 
4 | CC(=O)OCC1=C(C)C[C@H]([C@@H](C)[C@H]2CC[C@H]3[C@@H]4C[C@H]5O[C@]56[C@H](OC(C)=O)C=CC(=O)[C@]6(C)[C@H]4CC[C@]23C)OC1=O |  |  |  | Active |  |  | 
5 | CC(=O)O[C@H]1C[C@H]2[C@@H]3C[C@H]4O[C@]45[C@@H](OC(C)=O)C=CC(=O)[C@]5(C)[C@H]3CC[C@]2(C)[C@H]1[C@@](C)(O)[C@H]1CC(C)=C(C)C(=O)O1 |  |  |  |  |  | Active | 
6 | CC1=C(CO)C(=O)O[C@@H]([C@@H](C)[C@H]2CC[C@H]3[C@@H]4C[C@H]5O[C@]56[C@H](O)C=CC(=O)[C@]6(C)[C@H]4CC[C@]23C)C1 | 0.18 | 6.51 | 44 |  | 6.60 |  | Active
7 | CC(=O)OCC1=C(C)C[C@H]([C@@H](C)[C@H]2CC[C@H]3[C@@H]4C[C@H]5O[C@]56[C@@H](OC(C)=O)C=CC(=O)[C@]6(C)[C@H]4C[C@@H](OC(C)=O)[C@]23C)OC1=O | 3.61 | 6.92 | 419 | Active | 6.94 |  | 
8 | CC(=O)O[C@H]1C=CC(=O)[C@]2(C)[C@H]3CC[C@]4(C)[C@@H]([C@@](C)(O)[C@H]5CC(C)=C(C)C(=O)O5)CC[C@H]4[C@@H]3C[C@H]3O[C@]132 | 0.5 | 6.53 |  |  | 6.85 | Active | 
9 | CC1=C(C)C(=O)O[C@@H]([C@](C)(O)[C@H]2CC[C@H]3[C@@H]4C[C@H]5O[C@]56[C@@H](O)C=CC(=O)[C@]6(C)[C@H]4CC[C@]23C)C1 [WITHANOLIDE D] | 0.02 | 6.49 | 13 |  | 6.15 | Active | 
10 | CC(=O)OCC1=C(C)C[C@H]([C@@H](C)[C@H]2[C@@H](OC(C)=O)C[C@H]3[C@@H]4C[C@H]5O[C@]56[C@@H](OC(C)=O)C=CC(=O)[C@]6(C)[C@H]4CC[C@]23C)OC1=O | 2.23 | 7.23 | 196 | Active | 7.06 |  | 
11 | CC1=C(C)C(=O)O[C@@H]([C@](C)(O)[C@H]2CC[C@H]3[C@@H]4C[C@H]5O[C@]56C(=O)C=CC(=O)[C@]6(C)[C@H]4CC[C@]23C)C1 |  |  |  |  |  | Active | 
12 | CC(=O)OCC1=C(C)C[C@H]([C@@H](C)[C@H]2CC[C@H]3[C@@H]4C[C@H]5O[C@]56[C@@H](OC(C)=O)C=CC(=O)[C@]6(C)[C@H]4CC[C@]23C)OC1=O |  |  | 351 | Active |  |  | 
13 | CC(C)C[C@@H](C=O)NC(=O)[C@H](CC(C)C)NC(=O)[C@H](CC(C)C)NC(=O)OCc1ccccc1 [MG-132] (Cbz-Leu-Leu-Leu-aldehyde) |  |  | 332 |  |  |  | 
